Assay results: ChEMBL document CHEMBL1124572, “Synthesis and biological activity of novel carbacyclins having bicyclic substituents on the omega-chain” (J Med Chem, 1989)
Converted amounts (≈) assume the structure as drawn. The source made the active and inactive calls. The rule behind the calls is not given here.

What was measured:
Rattus norvegicus [1] = species on record: Rattus norvegicus; test: Antiaggregatory activity is expressed as dose that inhibit rat platelet aggregation induced by collagen by 50% of that of the control; format: functional
Procedure, shortened: (§1)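 Male Wistar rats (250–350 g) under ether anesthesia were bled from the abdominal aorta into 0.1 volume 3.13% sodium citrate. Aggregation was induced by collagen (final 5 μg/mL) and read in an aggregometer at 37 °C with stirring. The IC50 is the concentration inhibiting aggregation by 50% versus control, derived by linear regression from three dose groups of five or six animals (mean ± SEM).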

Rattus norvegicus [2] = test: Inhibition of ethanol induced gastric lesions in the rat following p.o. administration.; format: functional; details: Stomach, po
Procedure, shortened: (§2)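 Male Sprague-Dawley rats (200–300 g) were fasted 24 h and dosed orally at 2 mL/kg, 30 min before 1 mL of 100% ethanol per rat. Animals were killed 1 h later, and stomachs were formalin-fixed, opened along the greater curvature and examined for lesions. ED50 is the dose giving 50% lesion inhibition versus control, derived by linear regression from three dose groups of eight rats each.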

Rattus norvegicus [3] = test: Dose that reduces mean blood pressure by 15 mmHg (peak effect) in rat administered intravenously; format: functional
Procedure, shortened: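 Male Wistar rats (200–300 g) were anesthetized with urethane. Compound was given iv via the femoral vein, and blood pressure was recorded by transducer through a femoral artery catheter. MBP15 is the dose lowering mean blood pressure by 15 mmHg at peak effect, derived by linear regression from three dose groups of five or six animals (mean ± SEM).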

[4] = Ratio of relative potencies of antiaggregation/ hypotension to that of PGI-2 Na in rats
[5] = Ratio of relative potencies of organ protection/ hypotension to that of PGE-2 in rats; format: functional
Procedure, shortened: (§3)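 Relative potencies were calculated against PGE2 from the rat oral ED50 for ethanol-induced gastric lesions and the iv MBP15 hypotension dose. The ratio is organ-protective relative potency divided by hypotensive relative potency, with PGE2 set to 1.0.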

Rattus norvegicus [6] = species on record: Rattus norvegicus; test: Relative potency for hypotension in rats; format: functional
Rattus norvegicus [7] = species on record: Rattus norvegicus; test: Relative potency for antiaggregation; format: functional
Procedure, shortened: (§4)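 Antiaggregation relative potency was calculated against PGI2 from the IC50 for collagen-induced (5 μg/mL) aggregation of citrated rat blood, measured at 37 °C.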

Rattus norvegicus [8] = species on record: Rattus norvegicus; test: Relative potency for organ protection in rats; format: functional; procedure, shortened: as §3
Rattus norvegicus [9] = test: Inhibition of ethanol induced gastric lesions in the rat following p.o. administration; No effect.; format: functional, organism-based; details: Stomach; procedure, shortened: as §2
Rattus norvegicus [10] = species on record: Rattus norvegicus; test: Relative potency for antiaggregation in rats; format: functional; procedure, shortened: as §4
Rattus norvegicus [11] = species on record: Rattus norvegicus; test: Relative potency for hypotension; format: functional
Rattus norvegicus [12] = test: Organ-protective activity is expressed as dose that inhibits 50 percent of ethanol-induced gastric lesions of control orally in rat; No effect; format: functional, organism-based; details: Stomach; procedure, shortened: as §2
Rattus norvegicus [13] = species on record: Rattus norvegicus; test: Antiaggregatory activity is expressed as dose that inhibit rat platelet aggregation induced by collagen by 50% of that of the control; No effect; format: functional; procedure, shortened: as §1
Rattus norvegicus [14] = species on record: Rattus norvegicus; test: Relative potency for organ protection; format: functional; procedure, shortened: as §3

Row | SMILES | IC50 (Rattus norvegicus [1]) [µg/mL] | ED50 (Rattus norvegicus [2]) [mg/kg] | Dose lowering mean blood pressure by 15 mmHg (Rattus norvegicus [3]) [mg/kg] | also measured
1 | O=C(O)CCC/C=C1\CC2C[C@@H](O)[C@H](/C=C/[C@@H](O)C3Cc4ccc(Cl)cc4C3)C2C1 (some centres not stated) | 0.407 (≈ 0.945 µM) | > 0.3 | >0.1 | –
2 | O=C(O)CCC/C=C1\CC2C[C@@H](O)[C@H](/C=C/[C@@H](O)CC3COc4ccccc4O3)C2C1 (some centres not stated) | 0.324 (≈ 0.755 µM) | > 0.3 | 0.044 | –
3 | CC1([C@H](O)/C=C/[C@@H]2C3CC(CCOCC(=O)O)=C[C@H]3C[C@H]2O)Cc2ccccc2C1 (some centres not stated) | 0.0692 (≈ 0.168 µM) | 0.006 | 0.002 | –
4 | O=C(O)CCC/C=C1\CC2C[C@@H](O)[C@H](C#C[C@@H](O)C3Cc4ccccc4C3)C2C1 (some centres not stated) | 0.0082 (≈ 0.0208 µM) | 0.0017 | 0.0013 | Ratio [4]: 1.8; Ratio [5]: 21.8; Relative potency (Rattus norvegicus [6]): 0.9; Relative potency (Rattus norvegicus [7]): 0.42; Relative potency (Rattus norvegicus [8]): 20.1
5 | O=C(O)CCC/C=C1\CC2C[C@@H](O)[C@H](/C=C/[C@@H](O)c3ccc4c(c3)CCC4)C2C1 (some centres not stated) | > 1 | – | >0.1 | ED50 (Rattus norvegicus [9]): No effect
6 | O=C(O)CCC/C=C1\CC2C[C@@H](O)[C@H](/C=C/[C@@H](O)C3COc4ccccc4O3)C2C1 (some centres not stated) | 0.324 (≈ 0.781 µM) | 0.0045 | 0.002 | Ratio [5]: 12.7; Relative potency (Rattus norvegicus [6]): 0.6; Relative potency (Rattus norvegicus [8]): 7.6
7 | CC1([C@H](O)/C=C/[C@@H]2C3C/C(=C/CCCC(=O)O)CC3C[C@H]2O)Cc2ccccc2C1 (some centres not stated) | 0.0302 (≈ 0.0736 µM) | 0.0452 | 0.0053 | –
8 | O=C(O)COCCC1=C[C@H]2C[C@@H](O)[C@H](/C=C/[C@@H](O)C3Cc4ccccc4C3)C2C1 (some centres not stated) | 0.0567 (≈ 0.142 µM) | 0.0274 | 0.0022 | –
9 | O=C(O)COC/C=C1\CC2C[C@@H](O)[C@H](/C=C/[C@@H](O)C3Cc4ccccc4C3)C2C1 (some centres not stated) | 0.0153 (≈ 0.0384 µM) | 0.0675 | 0.0038 | Relative potency (Rattus norvegicus [10]): 0.23; Relative potency (Rattus norvegicus [6]): 0.08
10 | O=C(O)CCC/C=C1\CC2C[C@@H](O)[C@H](/C=C/[C@@H](O)C3Cc4ccccc4C3)C2C1 (some centres not stated) | 0.0204 (≈ 0.0514 µM) | 0.0562 | 0.0043 | Relative potency (Rattus norvegicus [10]): 0.17; Ratio [4]: 2.4; Relative potency (Rattus norvegicus [6]): 0.07
11 | Cc1ccc2c(c1)OCC([C@H](O)/C=C/[C@@H]1C3C/C(=C/CCCC(=O)O)CC3C[C@H]1O)O2 (some centres not stated) | 0.647 (≈ 1.51 µM) | 0.11 | 0.013 | –
12 | OCCCC/C=C1\CC2C[C@@H](O)[C@H](/C=C/[C@@H](O)C3Cc4ccccc4C3)C2C1 (some centres not stated) | > 1 | 0.0536 | >0.1 | –
13 | CCCCC[C@H](O)/C=C/[C@@H]1[C@H]2C/C(=C/CCCC(=O)[O-])O[C@H]2C[C@H]1O.[Na+] [EPOPROSTENOL SODIUM] | 0.0034 | – | 0.0003 | Relative potency (Rattus norvegicus [11]): 1; ED50 (Rattus norvegicus [12]): inactive; Relative potency (Rattus norvegicus [7]): 1
14 | CC(C)c1cccc2c(CC[C@H](O)/C=C/[C@@H]3C4C/C(=C/CCCC(=O)O)CC4C[C@H]3O)ccc-2c1 (some centres not stated) | > 1 | – | >0.1 | ED50 (Rattus norvegicus [9]): No effect
15 | O=C(O)CCC/C=C1\CC2C[C@@H](O)[C@H](/C=C/[C@@H](O)C3CCc4ccccc43)C2C1 (some centres not stated) | > 1 | – | >0.1 | ED50 (Rattus norvegicus [9]): No effect
16 | COc1ccc2c(c1)CC([C@H](O)/C=C/[C@@H]1C3C/C(=C/CCCC(=O)O)CC3C[C@H]1O)C2 (some centres not stated) | 0.0705 (≈ 0.165 µM) | 0.0143 | 0.006 | –
17 | O=C(O)CCC/C=C1\CC2C[C@@H](O)[C@H](/C=C/[C@@H](O)c3ccc4c(c3)OCCO4)C2C1 (some centres not stated) | > 1 | > 0.3 | >0.1 | –
18 | NC(=O)CCC/C=C1\CC2C[C@@H](O)[C@H](/C=C/[C@@H](O)C3Cc4ccccc4C3)C2C1 (some centres not stated) | 0.0537 (≈ 0.136 µM) | 0.113 | 0.0977 | –
19 | O=C(O)CCC/C=C1\CC2C[C@@H](O)[C@H](/C=C/[C@@H](O)c3ccc4c(c3)OCO4)C2C1 (some centres not stated) | > 1 | – | >0.1 | ED50 (Rattus norvegicus [9]): No effect
20 | COc1ccc2c(c1)OCC([C@H](O)/C=C/[C@@H]1C3C/C(=C/COCC(=O)O)CC3C[C@H]1O)O2 (some centres not stated) | > 1 | – | 0.0062 | ED50 (Rattus norvegicus [9]): No effect
21 | O=C(O)CCC/C=C1\CC2C[C@@H](O)[C@H](/C=C/[C@@H](O)C3Cc4ccc([N+](=O)[O-])cc4C3)C2C1 (some centres not stated) | 0.15 (≈ 0.34 µM) | 0.14 | 0.0085 | –
22 | COc1ccc2c(c1)OCC([C@H](O)/C=C/[C@@H]1C3C/C(=C/CCCC(=O)O)CC3C[C@H]1O)O2 (some centres not stated) | 0.355 (≈ 0.799 µM) | 0.0021 | 0.0035 | Ratio [5]: 47.6; Relative potency (Rattus norvegicus [6]): 0.3; Relative potency (Rattus norvegicus [8]): 16.2
23 | O=C(O)CCC/C=C1\CC2C[C@@H](O)[C@H](/C=C/[C@@H](O)C3COC4CCCCC4O3)C2C1 (some centres not stated) | > 1 | 0.256 | 0.0135 | –
24 | CCCCC[C@H](O)/C=C/[C@H]1[C@H](O)CC(=O)[C@@H]1C/C=C\CCCC(=O)O [DINOPROSTONE] | – | 0.0341 | 0.0012 | Relative potency (Rattus norvegicus [11]): 1; IC50 (Rattus norvegicus [13]): Not Active; Relative potency (Rattus norvegicus [14]): 1
25 | O=C(O)CCC/C=C1\CC2C[C@@H](O)[C@H](CC[C@@H](O)C3Cc4ccccc4C3)C2C1 (some centres not stated) | 0.0764 (≈ 0.192 µM) | – | 0.035 | ED50 (Rattus norvegicus [9]): No effect
26 | O=C(O)COC/C=C1\CC2C[C@@H](O)[C@H](/C=C/[C@@H](O)C3COc4ccccc4O3)C2C1 (some centres not stated) | 0.582 (≈ 1.4 µM) | 0.113 | 0.0025 | –
27 | CC1([C@H](O)/C=C/[C@@H]2C3C/C(=C/COCC(=O)O)CC3C[C@H]2O)Cc2ccccc2C1 (some centres not stated) | 0.118 (≈ 0.286 µM) | 0.0397 | 0.0076 | –
28 | O=C(O)COCCC1=C[C@H]2C[C@@H](O)[C@H](/C=C/[C@@H](O)C3COc4ccccc4O3)C2C1 (some centres not stated) | 0.0531 (≈ 0.128 µM) | 0.0085 | 0.0017 | –
29 | CC1([C@H](O)/C=C/[C@@H]2C3C/C(=C/CCCC(=O)O)CC3C[C@H]2O)COc2ccccc2O1 (some centres not stated) | 0.221 (≈ 0.516 µM) | 0.0142 | 0.0036 | –
